Bioassay records as filed in PubChem.
HCT116 bCat-KO = beta-catenin-lacking colon tumor cell growth suppression. HCT116 beta-catenin knockout viability, CellTiter-Glo, 60 h; hits give low values. viability, % at 10 µM. hit rate 1.5% among 140,000;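 active = viability at or under a set limit, the compound median less 4 SD, cut at about 6% in these data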;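 also: 0% = Hyamine 1622 control at 20 µM and 100% = untreated cell control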
HCT116 PTEN-null = growth suppressors of cells with PTEN tumor suppressor deletion; viability, % at 10 µM; hit rate 1.2% among 140,000; HCT116 PTEN-null viability, CellTiter-Glo, 60 h; hits give low values;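 active = viability at or below a set limit, 4 SD under the median of all tested compounds, cut at about 3.7% in these data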;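 also: PTEN knockout HCT116 line with beta catenin targeted HCT116 as companion control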
HUVEC prolif 384 = inhibitors of human endothelial cell proliferation | HUVEC proliferation, CellTiter-Glo luminescence, 72 h; hits give low values | viability, % at 10 µM (by protocol) | hit rate 1.1% among 86,000 | AID 648;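 active = viability at or below 30%; inactive = viability above 30%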;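 also: 100% = median luminescence of DMSO-only cell control wells on each plate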
Lung fibro prol = blocks proliferation of human lung fibroblasts. viability, % at 10 µM. hit rate 1.1% among 85,000. LL 47 human lung fibroblast viability, ATP luminescence; hits give low values;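 active = viability at or below 50% in the single dose screen; inactive = viability above 50%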;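 also: compound exposure lasted 72 h before the ATP readout; 100% = median luminescence of untreated cell-only wells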
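Material: human LL 47 lung fibroblast cells; quantity: 1,150 cells/well; medium: IMEM plus 15% FBS; doses: 0.1% DMSO in all compound wells; timing: overnight attachment after seeding, then 72 h compound exposure at 37 °C; detection: CellTiter-Glo luminescence; measure: % viability of median cell-only signal; controls: cell-only wells, no compound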
H69AR inhibit = blocks growth of human H69AR lung tumor cells; viability, % at 10 µM; hit rate 6% among 85,000; H69AR lung tumor viability, ATP luminescence, 72 h; hits give low values; AID 598;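 active = viability at or below 40%; inactive = viability above 40%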;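 also: multidrug resistant small cell line overexpressing MRP-1 efflux transporter; 100% = mean luminescence of untreated control wells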
* marks the source's active call; other numbers are inactive results; x = no result given. The full list was thinned out, with hits kept by preference.

SMILES	HCT116 bCat-KO	HCT116 PTEN-null	HUVEC prolif 384	Lung fibro prol	H69AR inhibit
O=C(/C=C/c1cccc(Cl)c1)NCCN1CCOCC1	90	111	x	x	x
COc1ccccc1Nc1nc(N)nc(CN2CCOCC2)n1	96	101	106	96	62
O=C1[C@@H]2[C@H](C(=O)N1Cc1ccco1)[C@H]1C=C[C@@H]2C1	93	93	92	99	92
CCc1[nH]nc2c1C(c1ccsc1)C(C#N)=C(N)O2 (configuration not stated)	82	96	82	98	61
Cc1cc(NCCCn2ccnc2)n2ncc(-c3ccc(Cl)cc3)c2n1	8	5	9.4*	22*	19*
COc1ccc(O)c(C2=Nc3ccccc3N=C(c3cccs3)C2)c1	73	65	x	x	x
COC(=O)c1sccc1NC(=S)N1CCN(c2cc(C)ccc2C)CC1	67	50	x	x	x
CC1=C(C(=O)Nc2ccc(C)cn2)C(c2cnn(C)c2)C2=C(CCCC2=O)N1 (configuration not stated)	96	103	x	x	x
O=C(Nc1cccc(-c2nnc(-c3ccccc3)o2)c1)C1CCCCC1	61	23	68	96	19*
COc1ccc(NC(=O)CSc2nnc(NC(=O)c3ccc(S(=O)(=O)N4CCOCC4)cc3)s2)cc1	90	87	x	x	x
O=S(=O)(c1ccc(-c2nnc(SCc3nnc(-c4ccccc4)o3)o2)cc1)N1CCCC1	86	89	x	x	x
COC(=O)N/N=C/c1cc(Cl)cc(Cl)c1OCc1ccc(F)cc1	85	85	x	x	x
FC(F)Sc1ccc(NC(=S)NC2CCCCC2)cc1	59	29	49	96	18*
O=C(C[n+]1cccc(CNC(=O)c2ccc(OC(F)F)cc2)c1)Nc1cccc(C(F)(F)F)c1	92	85	x	x	x
Cc1cc(=O)oc2c(C(=O)/C=C\c3cccs3)c(O)ccc12	50	60	x	x	x
O=C(NCc1cccc(F)c1)c1noc2c1CCCC2	34	30	83	78	40*
COc1ccc(C(=O)NNC2=CC(=O)CC(C)(C)C2)cc1OC	101	93	x	x	x
c1ccc(Cn2nnnc2C(c2cccs2)N2CCCCCC2)cc1 (configuration not stated)	73	75	89	82	22*
N#C/C(=C1\C(=O)Nc2c(Cl)cc(Cl)cc21)c1nnc2n1CCCCC2	92	90	85	99	36*
O=C(Nc1ccccc1)c1nnsc1S(=O)c1ccc(Cl)cc1 (configuration not stated)	7	2.2*	x	x	x
CC1CCC(C(C)C)C(OC(=O)Cn2c(-c3ccc(F)cc3)[n+](C)c3ccccc32)C1 (configuration not stated)	2.0*	1.5*	x	x	x
CCOc1ccc2c(c1)-c1c(ssc1=S)C(C)(C)N2C	78	79	77	97	32*
CCOC(=O)c1c(C)[nH]c(C=C2C(=O)CCCC2=O)c1O	91	92	x	x	x
O=C(CSc1nnc(-c2ccccc2Cl)o1)Oc1ccc(Br)cc1	0.9*	0.7*	93	110	99
CS(=O)(=O)N(CC(=O)Nc1ccccc1C(=O)NCc1ccco1)c1ccc2c(c1)OCCO2	29	31	83	86	26*
SMILES	HCT116 bCat-KO	HCT116 PTEN-null	HUVEC prolif 384	Lung fibro prol	H69AR inhibit
N#CC(C#N)=c1ccc2c(c1)NC1(CCCCC1)N=2	1.4*	1.3*	28*	7.4*	1.1*
CO/N=C(/CS(=O)(=O)c1ccc(C)cc1)c1ccc(OC)cc1	77	83	94	99	36*
Nc1c(C(=O)NCCN2CCOCC2)c2nc3ccccc3nc2n1-c1ccccc1	78	75	96	98	36*
Clc1ccc(-c2ccc(-c3nn4c(-c5ccco5)nnc4s3)o2)cc1	x	x	83	89	26*
Cc1ccc(C(=O)n2nnc3ccccc32)cc1	x	x	97	99	92
O=C(NNS(=O)(=O)c1ccc(Cl)cc1)c1cc(-c2ccccc2)nc2ccccc12	90	89	x	x	x
CCOc1ccc(C(C(=O)NC2CCCCC2)N(C(=O)Cc2cccs2)c2ccc(-n3cnnn3)c(OC)c2)cc1 (configuration not stated)	6	3.3*	x	x	x
OCCn1c(C(F)(F)F)nc2ccccc21	1.0*	0.4*	92	102	97
CCOc1cc(/C=N/NC(N)=O)cc(Br)c1OCc1ccccc1F	95	100	x	x	x
COc1ccc(-c2nn(-c3ccccc3)cc2C(=O)O)cc1OC	88	91	104	108	96
C=CCc1cccc(/C=N/NC(=O)CCC(=O)Nc2ccc(F)cc2)c1O	8	11	x	x	x
CCOC(=O)c1nnc(-c2cccs2)nc1Oc1ccccc1C(=O)OC	97	97	74	97	31*
O=C(Nc1nc2cc(Cl)ccc2s1)C1CCCN(S(=O)(=O)c2cccc3cccnc23)C1 (configuration not stated)	27	21	x	x	x
CC1(C)Cc2c(cnn2-c2ccccc2)C(=O)/C1=N\NC(=O)c1ccccc1N	90	104	81	99	47
CCn1c(SCC(=O)N2CCC(C(N)=O)(N3CCCCC3)CC2)nc2ccccc2c1=O	x	x	81	90	9.0*
O=C(Cn1c(SCC(=O)N2CCc3ccccc32)nc2ccccc21)NC1CCCC1	94	93	76	103	29*
COc1ccc(-c2cc(C(=O)Nc3c(C)nn(Cc4ccc(Cl)cc4)c3C)no2)cc1	70	70	42	54	16*
CC(C)c1nc(SCc2c(F)cccc2Cl)c2c(=O)n(C)c(=O)n(C)c2n1	3.5*	3.7*	56	83	38*
CC(NC(=O)COC(=O)Cc1ccc(-c2ccccc2)cc1)c1ccccc1 (configuration not stated)	79	90	x	x	x
CCc1ccc(N2C(=O)C3C4CCC(C4=C(C)C)C3C2=O)cc1 (configuration not stated)	96	91	x	x	x
Cn1c(CSCc2ccc(Cl)c(Cl)c2)n[nH]c1=S	92	104	x	x	x
